Assay outcomes (PubChem BioAssay)
Compounds with a hit are over-represented: about 12% of the library has one in this group of screens.
Diaphorase act = compounds boosting diaphorase resazurin reduction – biochemical, uHTS, resorufin fluorescence, counter-screen for diaphorase-coupled primary assays, primary screen; activation factor at 20 µM; Diaphorase/resazurin coupled assay, 16 min; stronger effect = higher value; 1 = vehicle wells, 0 = NADH-free wells; actives 0.005% (n = 190,000);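 active means diaphorase activity raised at least twofold by the compound at 20 µM; inactive means activation factor below 2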
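Material: Clostridium kluyveri diaphorase, purified enzyme; Quantity: enzyme 0.07 U/mL final; Medium: HEPES pH 7.4 buffer with MgCl2 and Tween 20; Dosing: single compound dose of 20 µM, 1% DMSO final; Schedule: 16 min reaction at room temperature; Measured by: red resorufin fluorescence at 544/590 nm excitation/emission.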
Diaphorase inh = diaphorase inhibitors and chemical oxidizers, primary screen, counter-screen for diaphorase-coupled primary assays, biochemical, uHTS, resorufin fluorescence. AID 1217, 2008. actives 0.69% (n = 190,000). diaphorase resazurin-to-resorufin fluorescence, NADH, 16 min; bacterial (C. kluyveri) enzyme, not human. inhibition, % at 20 µM;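 active means primary screen inhibition at 20 µM above a set limit, cut at about 50% in these data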;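 further: plate controls were DMSO with full reaction for no effect and wells lacking NADH for full effect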
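material = Clostridium kluyveri diaphorase enzyme | amount = 0.14 U/mL diaphorase, enzyme working solution | schedule = incubation 16 min, room temperature | detection = fluorescence of resorufin formed from resazurin, Ex 544/Em 590 nm | benchmarks = positive control minus NADH, DMSO neutral control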
KCC2 mod = KCC2 cotransporter modulators, thallium flux, primary screen, cell-based, HEK293 KCC2, FluoZin-2 fluorescence, MLSMR; Solute carrier family 12 member 5 (Homo sapiens), Q9H2X9; KCC2 cells, thallium flux FluoZin-2 fluorescence; B-score of Tl+ flux slope (higher = more flux/activation; lower = inhibition) at 10 µM; actives 2.2% (n = 190,000); AID 1456, 2008;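 active means thallium flux slope and its plate-corrected score both differing from the plate sample mean at a set confidence after two filtering rounds, in either direction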;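 further: slope of fluorescence scaled to starting intensity during 10 to 20 s after thallium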
Lmaj promast = Leishmania major promastigote growth inhibition, primary screen; Leishmania major promastigotes, resazurin fluorescence viability; inhibition, % at 10 µM; actives 9% (n = 200,000); in the data active means inhibition above about 50%;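 further: promastigotes grown with compound for 44 hours at 28 °C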
WT yeast gro inh = growth inhibition of WT strain, primary screen, mitochondrial fusion inhibitor project, WT and mutant strains, chemical genetic; mitochondrial fusion phenotypic screen; inhibition, % at 10 µM; actives 2.1% (n = 190,000); in the data active means inhibition above about 58%; tested in S. cerevisiae
ROMK primary = ROMK potassium channel modulators, primary screen, cell-based, thallium flux, MLSMR library; B-score at 10 µM; actives 2% (n = 130,000); AID 1918, 2009; ATP-sensitive inward rectifier potassium channel 1 (Homo sapiens), P48048; Tet-inducible ROMK, thallium flux fluorescence; actives lie on both sides;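 active means signal ratio slope over the read window, or its plate-corrected B-score, at least 3 SD from the plate mean, either direction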;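 further: B-score of the F/F0 ratio slope over 7 to 12 s after thallium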
* hit, by the source's call; nt = no result shown.

SMILES | Diaphorase act | Diaphorase inh | KCC2 mod | Lmaj promast | WT yeast gro inh | ROMK primary
COCCNS(=O)(=O)c1cc(C(=O)O)ccc1OC | 0.9 | 8 | 0.53 | -18 | -15 | -1.1
O=C(COc1c(Br)cc(Br)c2cccnc12)N1CCCCC1 | 0.7 | 34 | 0.24 | 5 | 23 | -0.76
COc1cc(/C=N/N(C)c2ccccc2)cc(Cl)c1O | 0.8 | 20 | nt | -1 | 59* | 0.61
c1ccc(OCCSc2nc3ccccc3[nH]2)cc1 | 0.9 | 7 | -0.8 | 7 | 3 | nt
O=C(Oc1cccc2c(O)cccc12)c1ccccc1 | 0.8 | 24 | -2 | 13 | 60* | nt
CCN(c1ccccc1)P(=O)(Nc1ccccc1)Nc1ccccc1 | nt | nt | 0.77 | nt | nt | -0.42
CCCOc1ccc(OCCOCCNCc2ccccc2)cc1 | 0.9 | 8 | 0.016 | 98* | 14 | nt
Cc1cc(/C=C2\SC(=S)NC2=O)c(C)n1C | 0.7 | 32 | nt | -9 | 9 | nt
Cc1cccc(-n2nc([N+](=O)[O-])c(=NCc3cccnc3)n2O)c1 | 0.8 | 18 | nt | 82* | -19 | 0.45
CCCCCc1cc(=O)[nH]c(=S)[nH]1 | nt | nt | -1.2 | nt | nt | nt
CCN(CCn1cccn1)Cc1c(C(=O)N2CCCCCCC2)nc2ccc(Cl)cn12 | 0.9 | 10 | 0.19 | -3 | -17 | nt
N#C/C(=C/c1ccc(N2CCOCC2)o1)c1ccc(Br)cc1 | 0.7 | 31 | -1.2 | 5 | -4 | nt
CCOC(=O)C(Oc1ccc2c(-c3ccccc3)cc(=O)oc2c1)c1ccccc1 (stereo not given) | 0.9 | 9 | 0.35 | 78* | 12 | 0.68
O=C1C2C(c3ccccc3)=NN(c3ccccc3)C2C(=O)N1c1ccccc1 (stereo not given) | 0.8 | 15 | 0.00044 | 59* | 3 | nt
O=C(Cn1c(C(=O)NCC2CCCO2)cc2sccc21)c1ccccc1 (stereo not given) | 0.8 | 19 | -0.27 | 8 | -20 | nt
Cc1cc(C)c(OCCOCCN(C)C)c(Br)c1 | 1 | 1 | 1.5 | 96* | -4 | nt
CCCc1cc(-c2n[nH]c(=S)n2C(C)c2ccccc2)cs1 (stereo not given) | 0.7 | 31 | 7.6* | 0 | 64* | 0.056
O=C(c1ccco1)N1CCN(CCCCOc2ccc(F)cc2)CC1 | 0.9 | 6 | -0.66 | 91* | -9 | 0.0031
Cc1cc(C)c2nc(NNC(=O)c3cc(-c4cccs4)nc4ccccc34)sc2c1 | 1 | 0 | 1 | -2 | 64* | 0.12
CC(C)(C)C(=O)N1CCN(c2ccc([N+](=O)[O-])c(-n3nc(-c4ccccc4)c4ccccc4c3=O)c2)CC1 | 0.9 | 14 | 1.2 | 57* | -1 | 0.53
O=S(Cc1cc(Oc2ccccc2)nc(-c2ccccc2)n1)c1ccccc1 (stereo not given) | 0.8 | 15 | nt | 12 | 1 | nt
CN1CCN(Cc2c(O)ccc3c(=O)c(Oc4ccccc4Cl)c(C(F)(F)F)oc23)CC1 | 0.9 | 11 | 1.2 | 99* | 27 | nt
Cc1cc(Nc2ccccc2)nc2cc(O)ccc12 | 1 | 2 | -1.6 | 83* | 62* | 0.14
COc1ccc(OCC(=O)Nc2ccc(N3CCOCC3)c(Cl)c2)cc1 | 0.9 | 14 | 0.48 | 0 | 10 | nt
CCCc1sc(N/N=C/c2ccccn2)nc1-c1ccc(Br)cc1 | 0.9 | 9 | nt | 97* | 65* | nt
SMILES | Diaphorase act | Diaphorase inh | KCC2 mod | Lmaj promast | WT yeast gro inh | ROMK primary
CCCCCCP(=O)(O)c1ccccc1 | 0.9 | 13 | 0.47 | -7 | 61* | nt
O=c1c2c(nc3n1CCCCC3)-c1ccccc1CC21CCCCC1 | 0.9 | 11 | 0.91 | 3 | 78* | -0.045
COc1cc([N+](=O)[O-])cc2sc(NC(=O)C(C)(C)C)nc12 | 0.8 | 15 | -0.94 | 23 | 25 | 1
Cc1ccccc1NC(=O)CCC(=O)OCC(=O)c1cccc([N+](=O)[O-])c1 | 1 | -4 | -0.099 | -10 | 2 | -0.39
COc1ccc(-c2c(C)n([O-])c3c([n+]2=O)CCCCC3)cc1OC | 1 | 2 | -0.24 | -7 | -7 | -0.15
CC(C)c1ccc(N2C=Nc3ccc(C(C)C)cc3C2)cc1 | nt | nt | 0.03 | nt | nt | 0.94
COc1ccc(C(CC(=O)c2ccc(C)cc2)C(C#N)C#N)cc1OC (stereo not given) | 1 | 5 | -0.24 | 90* | -38 | -0.95
N#Cc1cc(Oc2ccccc2)c(-n2nnc3ccccc32)cc1C#N | 0.9 | 14 | 0.34 | -3 | -16 | 0.64
COc1ccc(/C=C/C(=O)c2ccccc2)c(OC)c1 | 1 | 2 | -1 | 74* | 22 | -0.063
CCOC(=O)C1CCN(C(=O)c2ccccc2NC(=O)c2ccc(Cl)cc2)CC1 | 0.9 | 12 | 0.29 | 40 | 5 | nt
CCOC(=O)Nc1ccc2c(CN3CCN(S(=O)(=O)c4ccccc4)CC3)cc(=O)oc2c1 | 0.8 | 21 | -2 | 100* | -1 | nt
c1ccc2c(c1)ccc1nnc(SCc3ccc4c(c3)OCO4)n12 | 0.8 | 23 | nt | -2 | 32 | nt
O=C(COC(=O)c1ccc(-c2ccc([N+](=O)[O-])cc2)o1)NC(=O)NC12CC3CC(CC(C3)C1)C2 | 0.8 | 18 | 0.4 | 98* | 38 | nt
CCN(CC)C(=O)Cn1cc(C(=O)C2CC2)c2ccccc21 | 0.9 | 10 | 0.8 | 0 | 2 | -0.34
Cc1ccc2[nH]c(=O)c(C3C(C#N)=C(N)Oc4c3ccc3cccnc43)cc2c1 (stereo not given) | 0.6 | 45 | nt | 96* | 6 | -0.67
COc1ccc(C(=O)n2cc(C(=O)c3cc(C)ccc3O)cn2)cc1 | 1 | 4 | -2 | -11 | 8 | 0.13
Cc1ccc(/C(N)=N/OC(=O)c2cccc(Cn3cc(C(F)(F)F)ccc3=O)c2)cc1 | nt | nt | -2.9 | nt | nt | nt
c1ccc(OCCCc2nc(-c3ccccn3)no2)cc1 | 0.9 | 10 | nt | -5 | -14 | nt
